Among the data in article PMC10762718 (RSC Advances, 2024) are viability values, retold here.

The subject of the assay is MDA-MB-231 (human breast cancer) cells. As to the kind of experiment: MTT cell viability assay, MDA-MB-231. The assay is classed as cell-based. The note with it: MDA-MB-231, 72 h, read-out: Cell viability (%) ±SD. The essentials: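 MDA-MB-231 cells were grown as a monolayer in DMEM with 10% heat-inactivated FBS and 1% penicillin-streptomycin at 37 °C in humidified CO2, subcultured every third day with trypsin-EDTA, and used before passage 8. Cells were exposed 72 h to 10, 25 and 50 μM. Medium was removed, MTT added for 3 h at 37 °C, formazan dissolved in DMSO and read at 595 nm. Viability is relative to untreated control, triplicates, ±SD. IC50 comes from the viability-versus-concentration plot.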

`CC(=O)OC[C@@H]1O[C@H](n2cc(Cn3ccc4nc(-c5ccc(C)cc5)cc(=O)n43)nn2)[C@@H](OC(C)=O)[C@H](OC(C)=O)[C@H]1OC(C)=O` (stereo in doubt) [Compound 22, (2S,3S,4R,5S,6S)-2-(Acetoxymethyl)-6-(4-((7-oxo-5-(p-tolyl)pyrazolo[1,5-a]pyrimidin-1(7H)-yl)methyl)-1H-1,2,3-triazol-1-yl)tetrahydro-2H-pyran-3,4,5-triyl triacetate]: the viability – broadly, a read-out of living cells in per cent, often relative to untreated cells – at 10 µM is 92.4 ± 5.38%; the viability at 25 µM worked out at 87.5 ± 6.74%; the viability at 50 µM came out at 85.4 ± 4.16%.

On to `CC(=O)OC[C@@H]1O[C@H](n2cc(Cn3ccc4nc(-c5ccc(Br)cc5)cc(=O)n43)nn2)[C@@H](OC(C)=O)[C@H](OC(C)=O)[C@H]1OC(C)=O` (stereo in doubt) [Compound 24, (2S,3S,4R,5S,6S)-2-(Acetoxymethyl)-6-(4-((5-(4-bromophenyl)-7-oxopyrazolo[1,5-a]pyrimidin-1(7H)-yl)methyl)-1H-1,2,3-triazol-1-yl)tetrahydro-2H-pyran-3,4,5-triyl triacetate], for which the viability at 10 µM was 100 ± 8.01%, the viability at 25 µM stood at 100 ± 8.93% and the viability at 50 µM was found to be 98.5 ± 2.89%.

Regarding `CC(=O)OC[C@@H]1O[C@H](n2cc(Cn3ccc4nc(-c5ccc(Cl)cc5)cc(=O)n43)nn2)[C@@H](OC(C)=O)[C@H](OC(C)=O)[C@H]1OC(C)=O` (stereo in doubt) [Compound 25, (2S,3S,4R,5S,6S)-2-(Acetoxymethyl)-6-(4-((5-(4-chlorophenyl)-7-oxopyrazolo[1,5-a]pyrimidin-1(7H)-yl)methyl)-1H-1,2,3-triazol-1-yl)tetrahydro-2H-pyran-3,4,5-triyl triacetate], the viability at 10 µM came out at 98.6 ± 2.25%, the viability at 25 µM was 93.2 ± 1.96% and the viability at 50 µM was determined as 86.2 ± 9.22%.

As for `CC(=O)OC[C@@H]1O[C@H](n2cc(Cn3ccc4nc(-c5ccc(C(F)(F)F)cc5)cc(=O)n43)nn2)[C@@H](OC(C)=O)[C@H](OC(C)=O)[C@H]1OC(C)=O` (stereo in doubt) [Compound 27, (2S,3S,4R,5S,6S)-2-(Acetoxymethyl)-6-(4-((7-oxo-5-(4-(trifluoromethyl)phenyl)pyrazolo[1,5-a]pyrimidin-1(7H)-yl)methyl)-1H-1,2,3-triazol-1-yl)tetrahydro-2H-pyran-3,4,5-triyl triacetate], the viability at 10 µM was found to be 93.2 ± 8.51%, the viability at 25 µM stood at 89.8 ± 8.75% and the viability at 50 µM turned out to be 74.8 ± 7.02%.

For the molecule `CC(=O)OC[C@@H]1O[C@H](n2cc(Cn3ccc4nc(-c5ccc(C(C)C)cc5)cc(=O)n43)nn2)[C@@H](OC(C)=O)[C@H](OC(C)=O)[C@H]1OC(C)=O` (stereo in doubt) [Compound 28, (2S,3S,4R,5S,6S)-2-(Acetoxymethyl)-6-(4-((5-(4-isopropylphenyl)-7-oxopyrazolo[1,5-a]pyrimidin-1(7H)-yl)methyl)-1H-1,2,3-triazol-1-yl)tetrahydro-2H-pyran-3,4,5-triyl triacetate], the viability at 10 µM stood at 102 ± 8.51%, the viability at 25 µM stood at 99.1 ± 3.51% and the viability at 50 µM came out at 69.5 ± 17.7%.

With `CC(=O)OC[C@@H]1O[C@H](n2cc(Cn3ccc4nc(-c5ccc6ccccc6c5)cc(=O)n43)nn2)[C@@H](OC(C)=O)[C@H](OC(C)=O)[C@H]1OC(C)=O` (stereo in doubt) [Compound 29, (2S,3S,4R,5S,6S)-2-(Acetoxymethyl)-6-(4-((5-(naphthalen-2-yl)-7-oxopyrazolo[1,5-a]pyrimidin-1(7H)-yl)methyl)-1H-1,2,3-triazol-1-yl)tetrahydro-2H-pyran-3,4,5-triyl triacetate], the viability at 10 µM was determined as 89.1 ± 4.09%, the viability at 25 µM was found to be 81.5 ± 2.58% and the viability at 50 µM is 88.4 ± 7.36%.

Regarding `CC(=O)OC[C@@H]1O[C@H](n2cc(Cn3ccc4nc(-c5ccc(C)cc5)cc(=O)n43)nn2)[C@@H](OC(C)=O)[C@H](OC(C)=O)[C@@H]1OC(C)=O` (stereo in doubt) [Compound 31, (2S,3R,4R,5S,6S)-2-(Acetoxymethyl)-6-(4-((7-oxo-5-(p-tolyl)pyrazolo[1,5-a]pyrimidin-1(7H)-yl)methyl)-1H-1,2,3-triazol-1-yl)tetrahydro-2H-pyran-3,4,5-triyl triacetate], the viability at 10 µM stood at 81.7 ± 8.36%, the viability at 25 µM was 88.5 ± 6.73% and the viability at 50 µM amounted to 78.8 ± 10.4%.

`COc1ccc(-c2cc(=O)n3c(ccn3Cc3cn([C@H]4O[C@@H](COC(C)=O)[C@@H](OC(C)=O)[C@@H](OC(C)=O)[C@@H]4OC(C)=O)nn3)n2)cc1` (stereo in doubt) [Compound 32, (2S,3R,4R,5S,6S)-2-(Acetoxymethyl)-6-(4-((5-(4-methoxyphenyl)-7-oxopyrazolo[1,5-a]pyrimidin-1(7H)-yl)methyl)-1H-1,2,3-triazol-1-yl)tetrahydro-2H-pyran-3,4,5-triyl triacetate]: the viability at 10 µM worked out at 92.5 ± 9.39%, the viability at 25 µM was 86.2 ± 8.63% and the viability at 50 µM was 72.5 ± 6.24%.

Take `CC(=O)OC[C@@H]1O[C@H](n2cc(Cn3ccc4nc(-c5ccc(Cl)cc5)cc(=O)n43)nn2)[C@@H](OC(C)=O)[C@H](OC(C)=O)[C@@H]1OC(C)=O` (stereo in doubt) [Compound 34, (2S,3R,4R,5S,6S)-2-(Acetoxymethyl)-6-(4-((5-(4-chlorophenyl)-7-oxopyrazolo[1,5-a]pyrimidin-1(7H)-yl)methyl)-1H-1,2,3-triazol-1-yl)tetrahydro-2H-pyran-3,4,5-triyl triacetate]: the viability at 10 µM came to 78.5 ± 2.43%, the viability at 25 µM worked out at 76.8 ± 2.43% and the viability at 50 µM was found to be 73 ± 2.62%.

Regarding `CC(=O)OC[C@@H]1O[C@H](n2cc(Cn3ccc4nc(-c5ccc(F)cc5)cc(=O)n43)nn2)[C@@H](OC(C)=O)[C@H](OC(C)=O)[C@@H]1OC(C)=O` (stereo in doubt) [Compound 35, (2S,3R,4R,5S,6S)-2-(Acetoxymethyl)-6-(4-((5-(4-fluorophenyl)-7-oxopyrazolo[1,5-a]pyrimidin-1(7H)-yl)methyl)-1H-1,2,3-triazol-1-yl)tetrahydro-2H-pyran-3,4,5-triyl triacetate], the viability at 10 µM stood at 82.4 ± 9.97%, the viability at 25 µM is 78.6 ± 10.1% and the viability at 50 µM was determined as 75.3 ± 6.17%.

With `CC(=O)OC[C@@H]1O[C@H](n2cc(Cn3ccc4nc(-c5ccc(C(C)C)cc5)cc(=O)n43)nn2)[C@@H](OC(C)=O)[C@H](OC(C)=O)[C@@H]1OC(C)=O` (stereo in doubt) [Compound 37, (2S,3R,4R,5S,6S)-2-(Acetoxymethyl)-6-(4-((5-(4-isopropylphenyl)-7-oxopyrazolo[1,5-a]pyrimidin-1(7H)-yl)methyl)-1H-1,2,3-triazol-1-yl)tetrahydro-2H-pyran-3,4,5-triyl triacetate], the viability at 10 µM stood at 85.2 ± 3.5%, the viability at 25 µM is 80.5 ± 8.96% and the viability at 50 µM was determined as 78.7 ± 2.56%.

As for `CC(=O)OC[C@@H]1O[C@H](n2cc(Cn3ccc4nc(-c5ccc6ccccc6c5)cc(=O)n43)nn2)[C@@H](OC(C)=O)[C@H](OC(C)=O)[C@@H]1OC(C)=O` (stereo in doubt) [Compound 38, (2S,3R,4R,5S,6S)-2-(Acetoxymethyl)-6-(4-((5-(naphthalen-2-yl)-7-oxopyrazolo[1,5-a]pyrimidin-1(7H)-yl)methyl)-1H-1,2,3-triazol-1-yl)tetrahydro-2H-pyran-3,4,5-triyl triacetate], the viability at 10 µM was 92 ± 8.31%, the viability at 25 µM stood at 89.6 ± 9.91% and the viability at 50 µM amounted to 67.7 ± 10.8%.

Regarding `CC(=O)OC[C@@H]1O[C@H](n2cc(Cn3ccc4nc(-c5ccc6c(c5)OCO6)cc(=O)n43)nn2)[C@@H](OC(C)=O)[C@H](OC(C)=O)[C@@H]1OC(C)=O` (stereo in doubt) [Compound 39, (2S,3R,4R,5S,6S)-2-(Acetoxymethyl)-6-(4-((5-(benzo[d][1,3]dioxol-5-yl)-7-oxopyrazolo[1,5-a]pyrimidin-1(7H)-yl)methyl)-1H-1,2,3-triazol-1-yl)tetrahydro-2H-pyran-3,4,5-triyl triacetate], the viability at 10 µM was found to be 101 ± 9.67%, the viability at 25 µM stood at 98.25 ± 0.34% and the viability at 50 µM worked out at 97.5 ± 1.88%.

On to `CC(=O)OC[C@H]1O[C@H](n2cc(Cn3ccc4nc(-c5ccc(C)cc5)cc(=O)n43)nn2)[C@@H](OC(C)=O)[C@@H](OC(C)=O)[C@@H]1OC(C)=O` [Compound 40, (2R,3R,4S,5S,6S)-2-(Acetoxymethyl)-6-(4-((7-oxo-5-(p-tolyl)pyrazolo[1,5-a]pyrimidin-1(7H)-yl)methyl)-1H-1,2,3-triazol-1-yl)tetrahydro-2H-pyran-3,4,5-triyl triacetate], for which the viability at 10 µM was 99 ± 7.7%, the viability at 25 µM amounted to 92.8 ± 7.09% and the viability at 50 µM was determined as 91.7 ± 9.12%.

In the case of `CC(=O)OC[C@H]1O[C@H](n2cc(Cn3ccc4nc(-c5ccc(Br)cc5)cc(=O)n43)nn2)[C@@H](OC(C)=O)[C@@H](OC(C)=O)[C@@H]1OC(C)=O` [Compound 42, (2R,3R,4S,5S,6S)-2-(Acetoxymethyl)-6-(4-((5-(4-bromophenyl)-7-oxopyrazolo[1,5-a]pyrimidin-1(7H)-yl)methyl)-1H-1,2,3-triazol-1-yl)tetrahydro-2H-pyran-3,4,5-triyl triacetate], the viability at 10 µM is 81.3 ± 7.65%, the viability at 25 µM came out at 78.5 ± 6.58% and the viability at 50 µM was found to be 75.5 ± 8.45%.

As to `CC(=O)OC[C@H]1O[C@H](n2cc(Cn3ccc4nc(-c5ccc(Cl)cc5)cc(=O)n43)nn2)[C@@H](OC(C)=O)[C@@H](OC(C)=O)[C@@H]1OC(C)=O` [Compound 43, (2R,3R,4S,5S,6S)-2-(Acetoxymethyl)-6-(4-((5-(4-chlorophenyl)-7-oxopyrazolo[1,5-a]pyrimidin-1(7H)-yl)methyl)-1H-1,2,3-triazol-1-yl)tetrahydro-2H-pyran-3,4,5-triyl triacetate], the viability at 10 µM is 99.5 ± 10.2%, the viability at 25 µM amounted to 95.2 ± 10.6% and the viability at 50 µM came out at 71.4 ± 10.5%.
